Experimental data reported in ChEMBL document CHEMBL1123174, “Inhibitors of Bacillus subtilis DNA polymerase III. Influence of modifications in the pyrimidine ring of anilino- and (benzylamino)pyrimidines” (J Med Chem, 1986).

Columns and labels:
[1] = biological target: T1, DNA polymerase III PolC-type (Bacillus subtilis (strain 168), UniProt P13267); assay: Concentration producing 50% inhibition of Bacillus subtilis […] in the presence of dGTP using DNA Polymerase assay
[2] = biological target: T1, DNA polymerase III PolC-type; assay: Concentration producing 50% inhibition of Bacillus subtilis DNA polymerase III in the absence of dATP using DNA Polymerase assay; NA=Inactive
Outline: (§1)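 B. subtilis DNA polymerase III assayed as a truncated reaction: the nucleotide competing with the inhibitor class (dGTP or dATP) was omitted from the mix.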

[3] = biological target: T1, DNA polymerase III PolC-type; assay: Concentration producing 50% inhibition of Bacillus subtilis DNA polymerase III in the absence of dATP using DNA Polymerase assay; NA= Inactive; outline: as §1
[4] = biological target: T1, DNA polymerase III PolC-type; assay: Concentration producing 50% inhibition of Bacillus subtilis DNA polymerase III in the absence of dGTP using DNA Polymerase assay; settings: read-out: Ki; outline: as §1
[5] = biological target: T1, DNA polymerase III PolC-type; assay: Compound was tested for its inhibitory activity against Bacillus subtilis […] using DNA Polymerase assay; IA=Inactive; outline: as §1
[6] = biological target: T1, DNA polymerase III PolC-type; assay: Compound was tested for its inhibitory activity against DNA topoisomerase III Polymerase III using DNA Polymerase assay; IA=Inactive; outline: as §1
[7] = biological target: T1, DNA polymerase III PolC-type; assay: Concentration producing 50% inhibition of Bacillus subtilis […] in the presence of dATP using DNA Polymerase assay
[8] = biological target: T1, DNA polymerase III PolC-type; assay: Compound was tested for its inhibitory activity against Bacillus subtilis DNA topoisomerase III using DNA Polymerase assay; outline: as §1
[9] = biological target: T1, DNA polymerase III PolC-type; assay: Concentration producing 50% inhibition of Bacillus subtilis […] in the absence using DNA Polymerase assay

T1 sequence (P13267 whole entry): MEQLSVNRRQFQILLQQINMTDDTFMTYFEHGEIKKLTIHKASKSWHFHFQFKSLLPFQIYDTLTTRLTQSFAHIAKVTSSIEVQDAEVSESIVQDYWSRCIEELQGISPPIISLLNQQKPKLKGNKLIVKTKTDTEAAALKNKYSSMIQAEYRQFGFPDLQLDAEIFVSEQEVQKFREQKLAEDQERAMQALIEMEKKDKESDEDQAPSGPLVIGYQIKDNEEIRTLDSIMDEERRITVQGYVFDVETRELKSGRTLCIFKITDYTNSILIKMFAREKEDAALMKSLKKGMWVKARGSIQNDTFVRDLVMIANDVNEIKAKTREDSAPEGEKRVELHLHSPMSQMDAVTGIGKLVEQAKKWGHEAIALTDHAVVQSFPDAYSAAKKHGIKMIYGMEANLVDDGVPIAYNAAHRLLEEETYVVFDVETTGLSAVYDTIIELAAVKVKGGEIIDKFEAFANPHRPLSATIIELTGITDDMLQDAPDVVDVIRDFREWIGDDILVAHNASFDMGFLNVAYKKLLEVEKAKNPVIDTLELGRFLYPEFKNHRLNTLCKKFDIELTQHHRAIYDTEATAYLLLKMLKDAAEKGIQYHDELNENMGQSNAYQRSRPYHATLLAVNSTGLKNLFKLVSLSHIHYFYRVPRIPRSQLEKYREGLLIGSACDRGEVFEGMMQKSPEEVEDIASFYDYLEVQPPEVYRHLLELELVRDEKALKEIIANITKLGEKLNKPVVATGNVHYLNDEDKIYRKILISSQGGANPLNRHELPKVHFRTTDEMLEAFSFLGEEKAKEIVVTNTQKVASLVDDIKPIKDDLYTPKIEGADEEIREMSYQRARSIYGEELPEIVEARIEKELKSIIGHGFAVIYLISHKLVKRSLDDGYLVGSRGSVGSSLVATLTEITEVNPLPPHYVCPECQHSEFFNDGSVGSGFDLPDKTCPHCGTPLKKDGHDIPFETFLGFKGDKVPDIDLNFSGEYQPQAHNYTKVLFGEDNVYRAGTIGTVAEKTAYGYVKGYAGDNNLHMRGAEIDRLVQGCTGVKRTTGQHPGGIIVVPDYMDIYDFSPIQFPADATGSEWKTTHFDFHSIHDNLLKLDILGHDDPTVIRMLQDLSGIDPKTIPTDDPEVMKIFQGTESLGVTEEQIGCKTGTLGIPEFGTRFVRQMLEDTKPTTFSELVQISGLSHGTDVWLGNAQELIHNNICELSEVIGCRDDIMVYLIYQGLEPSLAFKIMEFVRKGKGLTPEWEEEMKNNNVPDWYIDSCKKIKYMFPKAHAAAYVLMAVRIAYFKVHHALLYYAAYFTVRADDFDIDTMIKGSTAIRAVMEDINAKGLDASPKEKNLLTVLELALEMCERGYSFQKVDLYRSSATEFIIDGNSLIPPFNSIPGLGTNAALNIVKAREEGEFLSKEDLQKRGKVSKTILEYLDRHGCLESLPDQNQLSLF

In the case of `Oc1cc(Nc2ccc3c(c2)CCC3)nc(O)n1`, the Ki [1] is reported as 0.4 µM.

`O=c1cc(NCc2ccccc2)[nH]c(=O)[nH]1` was tested, and the Ki [1] was 7.5 µM.

In the case of `CCc1c(O)nc(O)nc1Nc1ccc(C)cc1`, the Ki [2] is reported as “Not Active”.

With `Nc1nc(NCc2ccccc2)cc(SCc2ccc(Cl)cc2)n1` the Ki [3] was “Not Active”.

`CCc1c(O)nc(O)nc1NCc1ccccc1` was tested, and the IC50 [4] was 2820 µM.

`O=c1nc(NCc2ccccc2)[nH]c(=O)[nH]1` showed an IC50 [4] of 20 µM.

Compound `Cc1ccc(Nc2[nH]c(=O)[nH]c(=O)c2C)cc1` has an IC50 [4] of 1580 µM.

In the case of `O=c1[nH]c(NCc2ccccc2)c(I)c(=O)[nH]1`, the IC50 [4] is reported as 9 µM.

`Cc1ccc(Nc2nc(O)nc(O)c2N=O)cc1` was tested, and the Ki [5] was “Not Active”.

For `O=Nc1c(O)nc(O)nc1NCc1ccccc1`, the Ki [6] was “Not Active”.

For `Oc1nc(O)c(Br)c(NCc2ccccc2)n1`, the IC50 [4] was 9 µM.

`Nc1nc(O)cc(Nc2ccc3c(c2)CCC3)n1` gave a Ki [7] of 2 µM.

In the case of `Cc1ccc(Nc2nc(O)nc(O)c2Br)cc1`, the IC50 [4] is reported as 14 µM.

`Nc1nc(Cl)cc(NCc2ccccc2)n1` gave a Ki [8] of 17 µM.

Work on `Nc1nc(O)cc(NCc2ccccc2)n1` yielded a Ki [7] of 33 µM.

`Cc1ccc(Nc2nc(=O)[nH]c(=O)[nH]2)cc1` gave an IC50 [4] of 70 µM.

Work on `Cc1c(O)nc(O)nc1NCc1ccccc1` yielded a Ki [9] of 436 µM.

In the case of `Nc1nc(NCc2ccccc2)cc(SCc2ccccc2)n1`, the Ki [2] is reported as “Not Active”.
